Data published in ChEMBL document CHEMBL2203235, “Optimization of a natural product-based class of γ-secretase modulators” (J Med Chem, 2012).

Assays:
[1] = Drug uptake in CD1 mouse brain at 1 mg/kg, iv at 6 hrs
[2] = Ratio of drug uptake in brain to plasma in FVB mouse at 10 mg/kg, ip at 6 hrs; type: ADME, organism-based; set-up: dose 10 mg/kg, route intraperitoneal; conditions: brain and plasma, read-out: BPR
Procedure, shortened: (§1)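 Dosing was 10 mg/kg IP in MDR1 (P-gp) knockout mice and, identically, in wild-type FVB mice. Brain and plasma levels were taken 6 h after dosing to give a brain-to-plasma ratio.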

[3] = Ratio of drug uptake in brain to plasma in CD1 mouse at 1 mg/kg, iv at 6 hrs; conditions: brain and plasma
[4] = system: Liver microsomes; experiment: Metabolic stability in human liver microsomes at 1 uM after 60 mins by LC/MS/MS analysis; conditions: 1 h
[5] = Modulation of gamma secretase in CHO-2B7 cells assessed as reduction in amyloid beta 42 level after 5 hrs by MSD ELISA; type: cell-based; conditions: Cricetulus griseus, CHO-2B7, 5 h
[6] = Plasma concentration in CD1 mouse at 1 mg/kg, iv at 6 hrs
[7] = Modulation of gamma secretase in CHO-2B7 cells assessed as reduction in amyloid beta 40 level after 5 hrs by MSD ELISA; type: cell-based; conditions: Cricetulus griseus, CHO-2B7, 5 h
[8] = Ratio of drug uptake in brain to plasma in P-gp knockout mouse at 10 mg/kg, ip at 6 hrs; type: ADME, organism-based; set-up: dose 10 mg/kg, route intraperitoneal; conditions: brain and plasma, read-out: BPR; procedure, shortened: as §1
[9] = Half life in rat at 3 mg/kg, iv; type: ADME, organism-based; set-up: dose 3 mg/kg, route intravenous; conditions: in vivo
[10] = Clearance in rat at 3 mg/kg, iv; type: ADME, organism-based; set-up: dose 3 mg/kg, route intravenous; conditions: in vivo
[11] = Cmax in rat at 10 mg/kg, po; type: ADME, organism-based; set-up: dose 10 mg/kg, route oral; conditions: in vivo
[12] = Ratio of drug uptake in brain to plasma in rat at 10 mg/kg, po at 6 hrs; type: ADME, organism-based; set-up: dose 10 mg/kg, route oral; conditions: brain and plasma, read-out: BPR
[13] = Oral bioavailability in rat at 10 mg/kg; type: ADME, organism-based; conditions: in vivo
[14] = Volume of distribution in rat at 3 mg/kg, iv; type: ADME, organism-based; set-up: dose 3 mg/kg, route intravenous; conditions: in vivo
[15] = Metabolic stability in human liver microsomes assessed as compound remaining at 1 uM at 60 mins by LC/MS/MS analysis in absence of NADPH; type: ADME, Microsome; conditions: liver microsomes, read-out: Stability
Procedure, shortened: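 Human liver microsomes were run without NADPH as a qualitative read of susceptibility to enzymatic hydrolysis. The read-out was percent parent remaining at 60 min.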

SMILES | concentration at 6 h [1] [nM] | Kp at 6 h [2] | Kp at 6 h [3] | Stability [4] | IC50 [5] [µM] | concentration at 6 h [6] [nM] | IC50 [7] [µM] | Kp at 6 h [8] | half-life [9] [h] | clearance [10] [mL/min/kg] | Cmax [11] [nM] | Kp at 6 h [12] | bioavailability [13] [%] | Vd [14] [L/kg] | remaining at 1 h, 1 µM [15] [%]
CC(C)[C@@H](OC(=O)N1CCC1)[C@H]1C[C@@H](C)[C@H]2[C@H](O1)[C@H](O)[C@@]1(C)[C@@H]3CC[C@H]4C(C)(C)[C@@H](OC(=O)N(C)C5CN(C)C5)CC[C@@]45C[C@@]35CC[C@]21C | 11 | 0.035 | 0.04 | Stable | 0.091 | 274 | 5.4 | 3.1 |  |  |  |  |  |  | 
C[C@@H]1C[C@H]([C@H](O)C(C)(C)O)O[C@H]2[C@H]1[C@@]1(C)CC[C@@]34C[C@@]35CC[C@H](O[C@H]3CN([C@H]6CCNC6=O)CCO3)C(C)(C)[C@@H]5CC[C@H]4[C@]1(C)[C@H]2O |  |  |  |  | ≥ 20 |  |  |  | 5 | 9.67 | 2200 | 0.09 | > 100 | 3.1 | 85
